According to ChEMBL document CHEMBL5252669, “Semisynthetic blasticidin S ester derivatives show enhanced antibiotic activity” (RSC Med Chem, 2023):
In brackets after ≈: the same amount, converted by molar mass. Activity calls are given as the source filed them. The calls are words filed in the database; no cut-off is given here.

Assays:
[1] = Selectivity index, ratio of CC50 for human MRC5 cells to IC50 for MexAB-OprM deleted Pseudomonas aeruginosa; format: toxicity; conditions: read-out: Ratio CC50/IC50
Acinetobacter baumannii [2] = assay: Potency index, ratio of blasticidin-S MIC to test compound MIC for Acinetobacter baumannii; format: functional
Pseudomonas aeruginosa = assay: Antibacterial activity against MexAB-OprM deleted Pseudomonas aeruginosa incubated for 16 hrs by broth microdilution method; format: functional, organism-based; conditions: for IC50: 16 h; for MIC: time 16 hrs
Enterococcus faecalis [3] = assay: Antibacterial activity against Enterococcus faecalis ATCC 29212 incubated for 20 hrs by broth microdilution method; conditions: ATCC 29212, 20 h
[4] = Selectivity index, ratio of CC50 for human MRC5 cells to IC50 for Enterococcus faecalis ATCC 29212; format: toxicity; conditions: read-out: Ratio CC50/IC50
Escherichia coli = assay: Potency index, ratio of blasticidin-S MIC to test compound MIC for Escherichia coli; format: functional
[5] = Selectivity index, ratio of CC50 for human MRC5 cells to IC50 for Acinetobacter baumannii ATCC 17978; format: toxicity; conditions: read-out: Ratio CC50/IC50
[6] = Selectivity index, ratio of CC50 for human MRC5 cells to IC50 for Klebsiella pneumoniae ATCC 29665; format: toxicity; conditions: read-out: Ratio CC50/IC50
Staphylococcus aureus [7] = assay: Antibacterial activity against NorA deleted Staphylococcus aureus incubated for 16 hrs by broth microdilution method; format: functional, organism-based; conditions: for IC50: 16 h; for MIC: time 16 hrs
Summary of the method: (§1)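 Cation-adjusted Mueller-Hinton broth microdilution. Overnight cultures from single colonies were diluted to OD600 0.004. Final compound range was 256–2 μg mL−1 in 1:1 methanol/water vehicle, with doxycycline and vehicle controls. Plates were incubated 16 h at 37 °C. OD600 was normalized to controls, and MIC was the lowest concentration inhibiting >90% growth. Two biological replicates in duplicate; reported as a range.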

Staphylococcus aureus [8] = assay: Antibacterial activity against wild type Staphylococcus aureus 8810 incubated for 16 hrs by broth microdilution method; format: functional, organism-based; conditions: for IC50: Staphylococcus aureus, 8810, 16 h; for MIC: Staphylococcus aureus, 8810, time 16 hrs; summary of the method: as §1
Staphylococcus aureus [9] = assay: Potency index, ratio of blasticidin-S MIC to test compound MIC for Staphylococcus aureus; format: functional
[10] = Selectivity index, ratio of CC50 for human MRC5 cells to IC50 for methicillin resistant Staphylococcus aureus; format: toxicity; conditions: read-out: Ratio CC50/IC50
[11] = Selectivity index, ratio of CC50 for human MRC5 cells to IC50 for vancomycin-resistant Enterococcus; format: toxicity; conditions: read-out: Ratio CC50/IC50
Saccharomyces cerevisiae = assay: Antifungal activity against Saccharomyces cerevisiae incubated for 16 hrs by broth microdilution method; format: functional
Acinetobacter baumannii [12] = assay: Antibacterial activity against Acinetobacter baumannii ATCC 17978 incubated for 16 hrs by broth microdilution method; format: functional, organism-based; conditions: for IC50: ATCC 17978, 16 h; for MIC: ATCC 17978, time 16 hrs
Enterococcus [13] = assay: Antibacterial activity against vancomycin-resistant Enterococcus incubated for 20 hrs by broth microdilution method
[14] = Cytotoxicity against human MRC5 cells incubated for 24 hrs by MTS assay; format: toxicity, cell-based
Summary of the method: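 MRC-5 lung fibroblasts seeded 5000 per well; medium replaced with compound 16–192 μg mL−1 or matching 1:1 methanol:water vehicle; 24 h, then MTS 3–4 h; absorbance 490 nm; viability relative to untreated cells, normalized to vehicle; CC50 from two independent assays in duplicate, mean ± SD.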

Candida albicans [15] = assay: Antifungal activity against Candida albicans incubated for 16 hrs by broth microdilution method; format: functional
[16] = Selectivity index, ratio of CC50 for human MRC5 cells to IC50 for NorA deleted Staphylococcus aureus; format: toxicity; conditions: read-out: Ratio CC50/IC50
[17] = Selectivity index, ratio of CC50 for human MRC5 cells to IC50 for Staphylococcus aureus; format: toxicity; conditions: read-out: Ratio CC50/IC50
Staphylococcus aureus [18] = assay: Antibacterial activity against methicillin resistant Staphylococcus aureus ATCC 43300 incubated for 16 hrs by broth microdilution method; format: functional, organism-based; conditions: for IC50: ATCC 43300, 16 h; for MIC: ATCC 43300, time 16 hrs; summary of the method: as §1
Klebsiella pneumoniae = assay: Antibacterial activity against Klebsiella pneumoniae ATCC 29665 incubated for 16 hrs by broth microdilution method; format: functional, organism-based; conditions: for IC50: ATCC 29665, 16 h; for MIC: ATCC 29665, time 16 hrs
Candida albicans [19] = assay: Antifungal activity against Candida albicans assessed as zone of inhibition incubated for 18 hrs by spot on lawn assay; format: functional, organism-based
Summary of the method: (§2)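 Overnight LB cultures diluted to OD600 0.01 in 0.7% LB top agar, overlaid on 1.5% LB agar; 5 mg mL−1 aqueous compound spotted at 35, 25, 10 and 5 μg with 1:1 water/methanol vehicle spot; 37 °C, 18 h; inhibition zone diameter measured by ruler.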

Staphylococcus aureus [20] = assay: Antibacterial activity against methicillin resistant Staphylococcus aureus assessed as zone of inhibition incubated for 18 hrs by spot on lawn assay; format: functional, organism-based
Summary of the method: (§3)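 Spot-on-lawn assay. Plates of 1.5% agar in LB were overlaid with 0.7% LB agar seeded with overnight culture at 0.01 OD600. Aqueous 5 mg mL−1 solutions were spotted at 35, 25, 10 and 5 μg, with a 1:1 water/methanol vehicle spot. After 18 h at 37 °C, inhibition zone diameters were measured with a ruler.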

Staphylococcus aureus [21] = assay: Antibacterial activity against Staphylococcus aureus assessed as zone of inhibition incubated for 18 hrs by spot on lawn assay; format: functional, organism-based; summary of the method: as §2
Enterococcus faecalis [22] = assay: Antibacterial activity against Enterococcus faecalis ATCC 29212 assessed as zone of inhibition incubated for 18 hrs by spot on lawn assay; format: functional, organism-based; summary of the method: as §2
Enterococcus [23] = assay: Antibacterial activity against vancomycin-resistant Enterococcus assessed as zone of inhibition incubated for 18 hrs by spot on lawn assay; format: functional, organism-based; summary of the method: as §3
Staphylococcus aureus [24] = assay: Antibacterial activity against NorA deleted Staphylococcus aureus assessed as zone of inhibition incubated for 18 hrs by spot on lawn assay; format: functional, organism-based; summary of the method: as §2

SMILES | selectivity ratio [1] | IC50 (Pseudomonas aeruginosa) [µg/mL] | MIC (Pseudomonas aeruginosa) [µg/mL] | IC50 (Enterococcus faecalis [3]) [µg/mL] | MIC (Enterococcus faecalis [3]) [µg/mL] | selectivity ratio [4] | selectivity ratio [5] | selectivity ratio [6] | IC50 (Staphylococcus aureus [7]) [µg/mL] | MIC (Staphylococcus aureus [7]) [µg/mL] | IC50 (Staphylococcus aureus [8]) [µg/mL] | MIC (Staphylococcus aureus [8]) [µg/mL] | selectivity ratio [10] | selectivity ratio [11] | MIC (Saccharomyces cerevisiae) [µg/mL] | IC50 (Acinetobacter baumannii [12]) [µg/mL] | MIC (Acinetobacter baumannii [12]) [µg/mL] | IC50 (Enterococcus [13]) [µg/mL] | MIC (Enterococcus [13]) [µg/mL] | CC50 at 24 h [14] [µg/mL] | further results
CN(CC[C@H](N)CC(=O)N[C@H]1C=C[C@H](n2ccc(N)nc2=O)O[C@@H]1C(N)=O)C(=N)N.Cl.Cl.Cl | 0.5 | 19.7 | 64 | 12.9 | 32 | 0.7 | 3 | 1 | 41.6 | 64 | 15.2 | 32 | 0.6 | 0.1 | 64 | 3 | 8 | 69.6 | 128 | 9.4 | PI (Acinetobacter baumannii [2]): 16; PI (Escherichia coli): 8; PI (Staphylococcus aureus [9]): 8; MIC (Candida albicans [15]): 256 µg/mL; selectivity ratio [16]: 0.2; selectivity ratio [17]: 0.6; IC50 (Staphylococcus aureus [18]): 15.4 µg/mL; MIC (Staphylococcus aureus [18]): 32 µg/mL; IC50 (Klebsiella pneumoniae): 9.3 µg/mL; MIC (Klebsiella pneumoniae): 16 µg/mL
C#CCCCOC(=O)[C@H]1O[C@@H](n2ccc(N)nc2=O)C=C[C@@H]1NC(=O)C[C@@H](N)CCN(C)C(=N)N | 0.7 | 74.3 (≈ 152 µM) | > 128 | 12.2 (≈ 25 µM) | 32 (≈ 65.5 µM) | 4.1 | 0.8 | 0.5 | 36 (≈ 73.7 µM) | 64 (≈ 131 µM) | 19.3 (≈ 39.5 µM) | 64 (≈ 131 µM) | 1.7 | 0.7 | 64 (≈ 131 µM) | 61.5 (≈ 126 µM) | > 128 | 72.1 (≈ 148 µM) | 128 (≈ 262 µM) | 50.4 (≈ 103 µM) | Activity (Candida albicans [19]): inactive; Activity (Staphylococcus aureus [20]): Active; Activity (Staphylococcus aureus [21]): Active; Activity (Enterococcus faecalis [22]): Active; MIC (Candida albicans [15]): > 128 µg/mL; selectivity ratio [16]: 1.4; selectivity ratio [17]: 2.6; Activity (Enterococcus [23]): Active; Activity (Staphylococcus aureus [24]): Active; IC50 (Staphylococcus aureus [18]): 29.2 µg/mL (≈ 59.8 µM); MIC (Staphylococcus aureus [18]): 64 µg/mL (≈ 131 µM); IC50 (Klebsiella pneumoniae): 92.3 µg/mL (≈ 189 µM); MIC (Klebsiella pneumoniae): > 128 µg/mL
CN(CC[C@H](N)CC(=O)N[C@H]1C=C[C@H](n2ccc(N)nc2=O)O[C@@H]1C(=O)OCCc1ccccc1)C(=N)N | 0.2 | 76.9 (≈ 146 µM) | > 128 | 6.9 (≈ 13.1 µM) | 8 (≈ 15.2 µM) | 2.7 | 0.2 | 0.3 | 27.3 (≈ 51.8 µM) | 64 (≈ 122 µM) | 18.1 (≈ 34.4 µM) | 64 (≈ 122 µM) | 1.2 | 1.4 | 64 (≈ 122 µM) | 113 (≈ 215 µM) | > 128 | 13.8 (≈ 26.2 µM) | 32 (≈ 60.8 µM) | 18.5 (≈ 35.1 µM) | Activity (Candida albicans [19]): inactive; Activity (Staphylococcus aureus [20]): Active; Activity (Staphylococcus aureus [21]): Active; Activity (Enterococcus faecalis [22]): Active; MIC (Candida albicans [15]): > 128 µg/mL; selectivity ratio [16]: 0.7; selectivity ratio [17]: 1; Activity (Enterococcus [23]): Active; Activity (Staphylococcus aureus [24]): Active; IC50 (Staphylococcus aureus [18]): 16.1 µg/mL (≈ 30.6 µM); MIC (Staphylococcus aureus [18]): 32 µg/mL (≈ 60.8 µM); IC50 (Klebsiella pneumoniae): 57.1 µg/mL (≈ 108 µM); MIC (Klebsiella pneumoniae): > 128 µg/mL
